Tests used:
[1] = test system: Human immunodeficiency virus 1; assay: Ratio of EC50 for HIV1 A harboring L10I/I15V/E35D/N37E/K45R/I54V/L63P/A71V/V82T/L90M/I93L/C95F in protease encoding region to EC50 for HIV1 ERS104pre; format: functional
[2] = test system: Human immunodeficiency virus 1; assay: Antiviral activity against HIV1 MOKW infected in human PHA-PBC assessed as inhibition of p24 Gag protein production by ELISA; format: functional, organism-based; settings: Human immunodeficiency virus 1, MOKW
In short: (§1)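 Phytohemagglutinin-stimulated PBMs (10^6/ml) infected with 50 TCID50s of each primary isolate, cultured with or without drug in 10-fold serial dilutions. On day 7, supernatant p24 Gag was measured by automated chemiluminescent enzyme immunoassay. […] Triplicate.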

[3] = test system: Human immunodeficiency virus 1; assay: Antiviral activity against HIV1 JSL harboring L10I/L24I/L33F/E35D/M36I/N37S/M46L/I54V/R57K/I62V/L63P/A71V/G73S/82A in protease encoding region infected in human PHA-PBC assessed as inhibition of p24 Gag protein production by ELISA; format: functional, organism-based; settings: Human immunodeficiency virus 1, JSL; in short: as §1
[4] = test system: Human immunodeficiency virus 1; assay: Antiviral activity against HIV1 TM harboring L10I/K14R/R41K/M46L/I54V/L63P/A71V/V82A/L90M/I93L in protease encoding region infected in human PHA-PBC assessed as inhibition of p24 Gag protein production by ELISA; format: functional, organism-based; settings: Human immunodeficiency virus 1, TM; in short: as §1
[5] = test system: Human immunodeficiency virus 1; assay: Ratio of EC50 for HIV1 C harboring L10I/I15V/K20R/L24I/M36I/M46L/I54V/I62V/L63P/K70Q/V82A/L89M in protease encoding region to EC50 for HIV1 ERS104pre; format: functional
[6] = test system: Human immunodeficiency virus 1; assay: Ratio of EC50 for HIV1 TM harboring L10I/K14R/R41K/M46L/I54V/L63P/A71V/V82A/L90M/I93L in protease encoding region to EC50 for HIV1 ERS104pre; format: functional
In short: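 PHA-stimulated PBMs (10^6/ml) infected with 50 TCID50s of primary HIV-1 isolate and cultured with 10-fold serial drug dilutions. Day 7 supernatant p24 Gag measured by chemiluminescent enzyme immunoassay. […] Triplicate. Ratio is resistant isolate EC50 over reference isolate EC50.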

[7] = test system: Human immunodeficiency virus 1; assay: Antiviral activity against HIV1 B harboring L10I/I15V/E35D/N37E/K45R/I54V/L63P/A71V/V82T/L90M/I93L/C95F in protease encoding region infected in human PHA-PBC assessed as inhibition of p24 Gag protein production by ELISA; format: functional, organism-based; settings: Human immunodeficiency virus 1, B; in short: as §1
[8] = test system: Human immunodeficiency virus 1; assay: Antiviral activity against HIV1 ERS104pre infected in human PHA-PBC assessed as inhibition of p24 Gag protein production by ELISA; format: functional, organism-based; settings: Human immunodeficiency virus 1, ERS104pre
In short: (§2)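 Phytohemagglutinin-stimulated PBMs (10^6/ml) infected with 50 TCID50s of each primary isolate, cultured with or without drug in 10-fold serial dilutions. On day 7, supernatant p24 Gag was measured by automated chemiluminescent enzyme immunoassay. Triplicate.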

[9] = test system: Human immunodeficiency virus 1; assay: Ratio of EC50 for HIV1 G harboring L10I/V11I/T12E/I15V/L19I/R41K/M46L/L63P/A71T/V82A/L90M in protease encoding region to EC50 for HIV1 ERS104pre; format: functional
[10] = test system: Human immunodeficiency virus 1; assay: Ratio of EC50 for HIV1 JSL harboring L10I/L24I/L33F/E35D/M36I/N37S/M46L/I54V/R57K/I62V/L63P/A71V/G73S/82A in protease encoding region to EC50 for HIV1 ERS104pre; format: functional
[11] = test system: Human immunodeficiency virus 1; assay: Ratio of EC50 for HIV1 MM harboring L10I/K43T/M46L/I54V/L63P/A71V/V82A/L90M/Q92K in protease encoding region infected to EC50 for HIV1 ERS104pre; format: functional
[12] = test system: Human immunodeficiency virus 1; assay: Antiviral activity against HIV1 MM harboring L10I/K43T/M46L/I54V/L63P/A71V/V82A/L90M/Q92K in protease encoding region infected in human PHA-PBC assessed as inhibition of p24 Gag protein production by ELISA; format: functional, organism-based; settings: Human immunodeficiency virus 1, MM; in short: as §1
[13] = test system: Human immunodeficiency virus 1; assay: Ratio of EC50 for HIV1 B harboring L10I/I15V/E35D/N37E/K45R/I54V/L63P/A71V/V82T/L90M/I93L/C95F in protease encoding region to EC50 for HIV1 ERS104pre; format: functional
[14] = test system: Human immunodeficiency virus 1; assay: Antiviral activity against HIV1 A harboring L10I/I15V/E35D/N37E/K45R/I54V/L63P/A71V/V82T/L90M/I93L/C95F in protease encoding region infected in human PHA-PBC assessed as inhibition of p24 Gag protein production by ELISA; format: functional, organism-based; settings: Human immunodeficiency virus 1, A; in short: as §2
[15] = test system: Human immunodeficiency virus 1; assay: Antiviral activity against HIV1 NL4-3 harboring L10I/G48V/I54V/L90M amino acid substitution in protease encoding region infected in human MT4 cells assessed as inhibition of p24 Gag protein production selected at 5 uM of saquinavir by ELISA; format: functional, organism-based; settings: Human immunodeficiency virus 1, NL4-3, MT4
In short: (§3)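 HIV-1NL4-3 (500 TCID50s) was passaged in MT-4 cells, starting at 0.01–0.03 µM PI and raising the drug generally two- to threefold as virus propagated. Cell-free passage used day-7 supernatants. Variants were then tested in MT-4 cells (10^5/ml) with 100 TCID50s, with or without drug, at 37°C. Day-7 p24 Gag was read by chemiluminescent immunoassay; EC50 vs drug-free control; triplicate.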

[16] = test system: Human immunodeficiency virus 1; assay: Antiviral activity against HIV1 NL4-3 harboring L10F/L24I/M46I/L63P/A71V/G73S/V82T amino acid substitution in protease encoding region infected in human MT4 cells assessed as inhibition of p24 Gag protein production selected at 5 uM of indinavir by ELISA; format: functional, organism-based; settings: Human immunodeficiency virus 1, NL4-3, MT4; in short: as §3
[17] = test system: Human immunodeficiency virus 1; assay: Antiviral activity against HIV1 G harboring L10I/V11I/T12E/I15V/L19I/R41K/M46L/L63P/A71T/V82A/L90M in protease encoding region infected in human PHA-PBC assessed as inhibition of p24 Gag protein production by ELISA; format: functional, organism-based; settings: Human immunodeficiency virus 1, G; in short: as §1
[18] = test system: Human immunodeficiency virus 1; assay: Antiviral activity against HIV1 NL4-3 harboring L23I/K43I/M46I/I50L/G51A/A71V amino acid substitution in protease encoding region infected in human MT4 cells assessed as inhibition of p24 Gag protein production selected at 1 uM of atazanavir by ELISA; format: functional, organism-based; settings: Human immunodeficiency virus 1, NL4-3, MT4; in short: as §3
[19] = test system: Human immunodeficiency virus 1; assay: Antiviral activity against HIV1 NL4-3 harboring L10F/D30N/K45I/A71V/T74S amino acid substitution in protease encoding region infected in human MT4 cells assessed as inhibition of p24 Gag protein production selected at 5 uM of nelfinavir by ELISA; format: functional, organism-based; settings: Human immunodeficiency virus 1, NL4-3, MT4; in short: as §3
[20] = test system: Human immunodeficiency virus 1; assay: Antiviral activity against HIV1 C harboring L10I/I15V/K20R/L24I/M36I/M46L/I54V/I62V/L63P/K70Q/V82A/L89M in protease encoding region infected in human PHA-PBC assessed as inhibition of p24 Gag protein production by ELISA; format: functional, organism-based; settings: Human immunodeficiency virus 1, C; in short: as §1
[21] = test system: Human immunodeficiency virus 1; assay: Antiviral activity against HIV1 NL4-3 harboring M46I/V82F/I84V amino acid substitution in protease encoding region infected in human MT4 cells assessed as inhibition of p24 Gag protein production selected at 5 uM of ritonavir by ELISA; format: functional, organism-based; settings: Human immunodeficiency virus 1, NL4-3, MT4; in short: as §3
[22] = test system: Human immunodeficiency virus 1; assay: Antiviral activity against HIV1 NL4-3 harboring L10F/V32I/M46I/I54M//A71V/I84V amino acid substitution in protease encoding region infected in human MT4 cells assessed as inhibition of p24 Gag protein production selected at 5 uM of amprenavir by ELISA; format: functional, organism-based; settings: Human immunodeficiency virus 1, NL4-3, MT4
In short: (§4)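 Cell-free passage used day-7 supernatants. Variants were then tested in MT-4 cells (10^5/ml) with 100 TCID50s, with or without drug, at 37°C. Day-7 p24 Gag was read by chemiluminescent immunoassay; EC50 vs drug-free control; triplicate.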

[23] = test system: Human immunodeficiency virus 1; assay: Antiviral activity against HIV1 NL4-3 harboring L10F/L33F/M46I/I47V/Q58E/V82I/I84V/I85V amino acid substitution in protease encoding region infected in human MT4 cells assessed as inhibition of p24 Gag protein production selected at 5 uM of GRL-02031 by ELISA; format: functional, organism-based; settings: Human immunodeficiency virus 1, NL4-3, MT4; in short: as §4
[24] = test system: Human immunodeficiency virus; assay: Antiviral activity against HIV1 LAI infected in human MT2 cells after 7 days by MTT assay; format: functional, organism-based; settings: Human immunodeficiency virus 1, LAI, MT2, 168 h
[25] = test system: Human immunodeficiency virus 1; assay: Antiviral activity against HIV1 NL4-3 harboring L10F/M46I/I54V/V82A amino acid substitution in protease encoding region infected in human MT4 cells assessed as inhibition of p24 Gag protein production selected at 1 uM of Lopinavir by ELISA; format: functional, organism-based; settings: Human immunodeficiency virus 1, NL4-3, MT4; in short: as §4
[26] = test system: Human immunodeficiency virus 1; assay: Antiviral activity against HIV1 NL4-3 infected in human MT4 cells assessed as inhibition of p24 gag protein production by ELISA; format: functional, organism-based; settings: Human immunodeficiency virus 1, NL4-3, MT4
In short: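 MT-4 cells (10^5/ml) were infected with 100 TCID50s of HIV-1 and cultured at 37°C with or without various drug concentrations. On day 7, supernatant p24 Gag was measured by automated chemiluminescent enzyme immunoassay. […] Assays were run in triplicate.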

Compound	Ratio EC50 [1]	EC50 [2] [nM]	EC50 [3] [nM]	EC50 [4] [nM]	Ratio EC50 [5]	Ratio EC50 [6]	EC50 [7] [nM]	EC50 [8] [nM]	Ratio EC50 [9]	Ratio EC50 [10]	Ratio EC50 [11]	EC50 [12] [nM]	Ratio EC50 [13]	EC50 [14] [nM]	EC50 [15] [nM]	EC50 [16] [nM]	EC50 [17] [nM]	EC50 [18] [nM]	EC50 [19] [nM]	EC50 [20] [nM]	other results
CC(C)CN(C[C@@H](O)[C@H](Cc1ccccc1)NC(=O)O[C@H]1CO[C@H]2OCC[C@H]21)S(=O)(=O)c1ccc(N)cc1	1	3	26	4	2	1	26	3.5	2	7	5	17	7	3							
Cc1cccc(C)c1OCC(=O)N[C@@H](Cc1ccccc1)[C@@H](O)C[C@H](Cc1ccccc1)NC(=O)[C@H](C(C)C)N1CCCNC1=O [LOPINAVIR]		29	740	230			250					620			700	> 1000	130	25	290	460	EC50 [21]: 110 nM
CC(C)c1nc(CN(C)C(=O)N[C@H](C(=O)N[C@@H](Cc2ccccc2)C[C@H](O)[C@H](Cc2ccccc2)NC(=O)OCc2cncs2)C(C)C)cs1 [RITONAVIR]		36	> 1000	> 1000			> 1000	36				> 1000		> 1000	> 1000	> 1000	> 1000	140	80	> 1000	EC50 [22]: > 1000 nM; EC50 [23]: 260 nM; EC50 [24]: 38 nM; EC50 [25]: > 1000 nM; EC50 [21]: > 1000 nM; EC50 [26]: 21 nM
Cc1cn([C@H]2C[C@H](N=[N+]=[N-])[C@@H](CO)O2)c(=O)[nH]c1=O [ZIDOVUDINE]	24	16	180	890	56	178	> 1000	5	>120	36	90	450	200	120			600			280	

— ChEMBL document CHEMBL1649117, “GRL-02031, a novel nonpeptidic protease inhibitor (PI) containing a stereochemically defined fused cyclopentanyltetrahydrofuran potent against multi-PI-resistant human immunodeficiency virus type 1 in vitro” (Antimicrob Agents Chemother, 2009)
